The record followed here is ChEMBL document CHEMBL1157686, “Synthesis, stereoelectronic characterization and antiparasitic activity of new 1-benzenesulfonyl-2-methyl-1,2,3,4-tetrahydroquinolines” (Bioorg Med Chem, 2010).

Data set [1] relates to Plasmodium falciparum. Nature of the data set: Antiplasmodial activity against chloroquine and pyrimethamine-resistant Plasmodium falciparum K1 infected in rat L6 cells. It is filed as functional, organism-based. A digest of the protocol: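 P. falciparum K1 (chloroquine- and pyrimethamine-resistant) tested in vitro following an earlier-published method. Compounds were run in duplicate over 0.2–300 μM. Values are the mean of four determinations (two per experiment, two independent experiments).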

For data set [2], the system named is L6. Nature of the data set: Cytotoxicity against rat L6 cells. In kind it is cell-based. The essentials: (§1)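 Protocol follows an earlier published method. Compounds were tested in duplicate over 0.2–300 μM.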
Data set [3] is described as follows: Selectivity index, ratio of IC50 for rat L6 cells to IC50 for Trypanosoma cruzi infected in rat L6 cells. In kind it is toxicity, cell-based. As to conditions: read-out: Ratio IC50. The essentials:
(§2)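 SI = IC50 in rat L6 cells / IC50 against the parasite (T. cruzi or P. falciparum K1). Both IC50s came from duplicate in vitro runs over 0.2–300 μM following an earlier-published method, each averaged from four determinations across two independent experiments.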

The nature of data set [4]: Selectivity index, ratio of IC50 for rat L6 cells to IC50 for chloroquine and pyrimethamine-resistant Plasmodium falciparum K1 infected in rat L6 cells. It is filed as toxicity, cell-based. Particulars: read-out: Ratio IC50. A digest of the protocol:
as §2

Data set [5] can be described thus: Ratio of compound IC50 to podophyllotoxin IC50 for rat L6 cells. Particulars: read-out: Ratio IC50. In kind it is cell-based.
The test system of data set [6] is Trypanosoma brucei rhodesiense. The experiment in a line: Antitrypanosomal activity against Trypanosoma brucei rhodesiense infected in rat L6 cells. It is filed as functional, organism-based. The essentials:
as §1

Data set [7] has as its system Trypanosoma cruzi. Nature of the data set: Antitrypanosomal activity against Trypanosoma cruzi infected in rat L6 cells. In kind it is functional, organism-based. A digest of the protocol:
as §1

Data set [8] deals with Leishmania donovani. Nature of the data set: Antileishmanial activity against Leishmania donovani infected in rat L6 cells. In kind it is functional, organism-based. The essentials:
as §1

The test system of data set [9] is Trypanosoma cruzi. Nature of the data set: Ratio of compound IC50 to benznidazole IC50 for Trypanosoma cruzi infected in rat L6 cells. In kind it is functional.

The term IC50 denotes the concentration at which inhibition is half-maximal. Regarding `CC1CCc2ccccc2N1S(=O)(=O)c1cccc([N+](=O)[O-])c1` (stereo unspecified), the IC50 in [1] turned out to be 10.3 µM; in [2], 187 µM; in data set [6] it was 33.1 µM; in [7], 31.9 µM; in [8], 24.9 µM. Also, the selectivity ratio is 5.85 in data set [3], 18.1 in [4] and 590 in data set [5].

`CC1CCc2ccccc2N1` (stereo unspecified): the IC50 was greater than 34 µM in data set [1]; 249 µM in data set [2]; 87.2 µM in [6]; 189 µM in data set [7]; greater than 611 µM in data set [8]. The selectivity ratio was 1.32 in data set [3] and less than 7.32 in data set [4].

As to `CC1CCc2ccccc2N1S(=O)(=O)c1ccccc1` (stereo unspecified), the half-maximal inhibitory concentration (IC50) in [1] amounted to 13.2 µM; in [2], 70 µM; in data set [6], 52.9 µM; in [7] it was 21.3 µM; in data set [8], 174 µM. Also, the figures for the selectivity ratio in data set [3], in data set [4] and in [5] were 3.29, 5.28 and 590, respectively.

For `CC(=O)Nc1ccc(S(=O)(=O)N2c3ccccc3CCC2C)cc1` (stereo unspecified), the IC50 was greater than 14.5 µM in [1]; 52 µM in data set [2]; 49.8 µM in data set [6]; 21.4 µM in [7]; 50.7 µM in data set [8]. Further, the selectivity ratio in [3] was 2.42; in data set [4] it was less than 3.58; in data set [5] it was 590.

`Cc1ccc(S(=O)(=O)N2c3ccccc3CCC2C)cc1` (stereo unspecified): the IC50 in [1] turned out to be 11 µM; in data set [2], 4.9 µM; in data set [6] it was 44 µM; in data set [7], 16.6 µM; in data set [8], 22.5 µM. Moreover, the figures for the selectivity ratio in data set [3], in data set [4] and in [5] were 0.29, 0.44 and 590, respectively.

As for `CC1CCc2ccccc2N1S(=O)(=O)c1ccc(F)cc1` (stereo unspecified), the IC50 in data set [1] came to 12.1 µM; in data set [2], 67.6 µM; in data set [6] it was 125 µM; in data set [7] it was 224 µM; in [8] it was 167 µM. Besides, the values for the selectivity ratio in data set [3], in [4] and in data set [5] were 0.3, 5.58 and 590, respectively.

For `CC1CCc2ccccc2N1S(=O)(=O)c1ccc(Cl)cc1` (stereo unspecified), the IC50 in data set [1] is 8.43 µM; in data set [2] it was 20.5 µM; in data set [6] it was 43.5 µM; in data set [7], 16 µM; in data set [8] it was 18.9 µM. The selectivity ratio in data set [3] was found to be 1.28; in [4], 2.43; in data set [5] it was 590.

Take `CC1CCc2ccccc2N1S(=O)(=O)c1ccc(Br)cc1` (stereo unspecified): the IC50 in [1] came out at 6.65 µM; in data set [2], 7.36 µM; in data set [6] it was 40.1 µM; in [7], 13.8 µM; in [8] it was 21.4 µM. Further, the selectivity ratio is 0.53 in data set [3], 1.1 in data set [4] and 590 in [5].

On to `CC1CCc2ccccc2N1S(=O)(=O)c1ccc(N)cc1` (stereo unspecified), for which the IC50 was greater than 16.6 µM in data set [1]; 35.3 µM in [2]; 37.2 µM in [6]; 19.7 µM in [7]; 55.8 µM in [8]. Besides, the selectivity ratio in data set [3] is 1.78; in data set [4], less than 2.13; in data set [5], 590.

Take `CC1CCc2ccccc2N1S(=O)(=O)c1ccc([N+](=O)[O-])cc1` (stereo unspecified): the IC50 in data set [1] was 8.31 µM; in data set [2] it was 248 µM; in data set [6], 153 µM; in [7] it was 11.4 µM; in data set [8], greater than 271 µM. The selectivity ratio in data set [3] turned out to be 21.7; in [4] it was 30; in data set [5] it was 590. The “Ratio IC50” value in [9] was determined as 7.

`COc1ccc(S(=O)(=O)N2c3ccccc3CCC2C)cc1` (stereo unspecified): the concentration for half-maximal inhibition (IC50) was found to be 11.8 µM in data set [1]; 5.99 µM in data set [2]; 43.9 µM in data set [6]; 15.9 µM in data set [7]; 26.7 µM in data set [8]. For the same compound, the selectivity ratio was found to be 0.37 in data set [3], 0.5 in data set [4] and 590 in data set [5].

In turn, `O=C(Cn1ccnc1[N+](=O)[O-])NCc1ccccc1` [BENZNIDAZOLE] came in with an IC50 in data set [7] of 1.54 µM.

In the case of `Nc1nc(N)nc(Nc2ccc([As]3SCC(CO)S3)cc2)n1` (stereo unspecified) [MELARSOPROL], it took 0.008 µM to reach half-maximal inhibition in data set [6] (IC50).

In the case of `CCCCCCCCCCCCCCCCOP(=O)([O-])OCC[N+](C)(C)C` [MILTEFOSINE], half-maximal inhibition in data set [8] (IC50) was put at 0.25 µM.
